Experiments:
Histamine H4 receptor [1] = biological target: T1, Histamine H4 receptor (Homo sapiens, UniProt Q9H3N8); test: Displacement of [3H]histamine from human H4 receptor expressed in HEK cell membranes; design: species or system HEK293
Histamine H1 receptor [2] = biological target: Histamine H1 receptor (Homo sapiens, UniProt P35367); test: Displacement of [3H]histamine from human H1 receptor expressed in HEK cell membranes; design: species or system HEK293
[3] = Oral bioavailability in mouse; assay type: ADME, organism-based; conditions: in vivo
Histamine H3 receptor [4] = biological target: Histamine H3 receptor (Rattus norvegicus, UniProt Q9QYN8); test: Displacement of [3H]histamine from rat H3R
Chain of Histamine H3 receptor (Rattus norvegicus, UniProt Q9QYN8) (Q9QYN8 whole entry): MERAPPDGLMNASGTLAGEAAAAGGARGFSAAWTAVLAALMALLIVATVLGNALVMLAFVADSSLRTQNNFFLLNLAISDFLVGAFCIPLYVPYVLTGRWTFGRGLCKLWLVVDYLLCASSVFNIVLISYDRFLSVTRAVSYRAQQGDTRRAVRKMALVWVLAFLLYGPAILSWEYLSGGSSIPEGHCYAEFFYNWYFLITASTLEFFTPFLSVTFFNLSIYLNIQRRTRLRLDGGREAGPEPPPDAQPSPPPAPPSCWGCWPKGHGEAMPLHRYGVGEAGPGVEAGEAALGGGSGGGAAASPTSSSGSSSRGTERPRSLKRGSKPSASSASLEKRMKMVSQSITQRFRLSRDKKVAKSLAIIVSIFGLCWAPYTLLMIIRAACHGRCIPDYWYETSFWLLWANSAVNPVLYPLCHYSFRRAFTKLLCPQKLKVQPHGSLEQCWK

Histamine H1 receptor [5] = biological target: Histamine H1 receptor (Rattus norvegicus, UniProt P31390); test: Displacement of [3H]histamine from rat H1R
Chain of Histamine H1 receptor (Rattus norvegicus, UniProt P31390) (P31390 whole entry): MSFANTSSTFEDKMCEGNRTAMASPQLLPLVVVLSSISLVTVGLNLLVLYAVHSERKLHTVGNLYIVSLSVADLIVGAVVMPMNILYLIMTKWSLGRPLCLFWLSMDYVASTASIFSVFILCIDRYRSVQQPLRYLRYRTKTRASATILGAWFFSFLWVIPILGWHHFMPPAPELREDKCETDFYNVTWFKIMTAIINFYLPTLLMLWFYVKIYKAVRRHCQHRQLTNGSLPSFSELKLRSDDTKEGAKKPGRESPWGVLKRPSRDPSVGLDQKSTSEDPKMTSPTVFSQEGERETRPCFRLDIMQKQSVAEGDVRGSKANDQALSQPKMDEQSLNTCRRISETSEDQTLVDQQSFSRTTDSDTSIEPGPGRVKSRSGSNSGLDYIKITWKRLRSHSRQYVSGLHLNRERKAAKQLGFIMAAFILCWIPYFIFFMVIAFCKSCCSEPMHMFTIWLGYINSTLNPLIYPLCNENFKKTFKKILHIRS

Histamine H4 receptor [6] = biological target: T1, Histamine H4 receptor; test: Antagonist activity at human H4 receptor expressed in HEK293T cells assessed as inhibition of histamine-induced [35S]GTPgammaS binding; assay type: functional, cell-based, HEK-293T
Histamine H4 receptor [7] = biological target: Histamine H4 receptor (Rattus norvegicus, UniProt Q91ZY1); test: Displacement of [3H]histamine from rat H4R
Chain of Histamine H4 receptor (Rattus norvegicus, UniProt Q91ZY1) (Q91ZY1 whole entry): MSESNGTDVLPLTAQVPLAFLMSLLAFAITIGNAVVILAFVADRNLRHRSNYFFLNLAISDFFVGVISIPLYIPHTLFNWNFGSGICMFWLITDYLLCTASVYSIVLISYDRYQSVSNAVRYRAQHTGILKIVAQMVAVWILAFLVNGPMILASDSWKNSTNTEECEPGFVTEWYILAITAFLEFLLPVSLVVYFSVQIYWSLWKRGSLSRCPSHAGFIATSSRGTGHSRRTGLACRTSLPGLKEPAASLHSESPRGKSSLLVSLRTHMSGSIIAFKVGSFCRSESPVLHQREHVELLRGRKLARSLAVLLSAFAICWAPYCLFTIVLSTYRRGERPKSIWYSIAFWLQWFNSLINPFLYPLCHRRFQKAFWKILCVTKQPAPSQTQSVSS

Histamine H4 receptor [8] = biological target: T1, Histamine H4 receptor
[9] = Metabolic stability in human liver microsomes assessed as compound remaining after 60 mins; assay type: ADME, Microsome; conditions: read-out: Stability
Method in brief: (§1)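 Liver microsomes (human, mouse or rat) incubated with compound for 60 min. Read-out is percentage of parent compound remaining; assay carried out by a contract laboratory.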

Histamine H4 receptor [10] = biological target: T2, Histamine H4 receptor (Mus musculus, UniProt Q91ZY2); test: Displacement of [3H]histamine from mouse H4R
T2 sequence (Q91ZY2 whole entry): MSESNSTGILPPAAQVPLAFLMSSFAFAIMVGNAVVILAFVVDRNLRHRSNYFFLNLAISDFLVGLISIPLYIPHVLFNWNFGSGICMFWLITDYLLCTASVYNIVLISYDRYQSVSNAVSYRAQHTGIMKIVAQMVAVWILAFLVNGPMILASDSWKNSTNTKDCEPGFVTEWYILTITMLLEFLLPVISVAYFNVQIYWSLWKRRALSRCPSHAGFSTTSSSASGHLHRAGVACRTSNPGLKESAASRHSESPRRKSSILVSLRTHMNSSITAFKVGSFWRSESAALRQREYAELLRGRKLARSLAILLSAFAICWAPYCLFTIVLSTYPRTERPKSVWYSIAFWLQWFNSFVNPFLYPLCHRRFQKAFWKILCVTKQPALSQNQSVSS

[11] = Metabolic stability in rat liver microsomes assessed as compound remaining after 60 mins; assay type: ADME, Microsome; conditions: read-out: Stability; method in brief: as §1
[12] = Half life in mouse; assay type: ADME, organism-based; conditions: in vivo
Histamine H3 receptor [13] = biological target: Histamine H3 receptor (Mus musculus, UniProt P58406); test: Displacement of [3H]histamine from mouse H3R
Chain of Histamine H3 receptor (Mus musculus, UniProt P58406) (P58406 whole entry): as the sequence (Q9QYN8 whole entry) above, with T15A, A286T, A290G, R387H, I389V counted along it

[14] = Metabolic stability in mouse liver microsomes assessed as compound remaining after 60 mins; assay type: ADME, Microsome; conditions: read-out: Stability; method in brief: as §1
[15] = biological target: Histamine H2 receptor (Homo sapiens) (UniProt P25021); test: Displacement of cimetidine from H2 receptor at 10 uM
Chain of Histamine H2 receptor (Homo sapiens) (P25021 whole entry): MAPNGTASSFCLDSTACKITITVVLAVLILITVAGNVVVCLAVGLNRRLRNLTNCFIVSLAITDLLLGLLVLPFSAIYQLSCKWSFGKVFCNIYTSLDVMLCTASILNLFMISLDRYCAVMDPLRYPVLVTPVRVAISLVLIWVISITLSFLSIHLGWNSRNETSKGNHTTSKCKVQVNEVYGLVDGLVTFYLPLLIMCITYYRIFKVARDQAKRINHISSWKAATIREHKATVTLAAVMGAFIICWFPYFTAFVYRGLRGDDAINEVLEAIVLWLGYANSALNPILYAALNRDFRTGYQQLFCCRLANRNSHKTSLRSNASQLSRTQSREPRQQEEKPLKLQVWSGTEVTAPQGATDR
Method in brief: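 Single test concentration of 10 μM, run in duplicate. Result given as percentage displacement of cimetidine binding at the H2 receptor; assay carried out by a contract laboratory.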

Histamine H3 receptor [16] = biological target: Histamine H3 receptor (Homo sapiens, UniProt Q9Y5N1); test: Displacement of [3H]histamine from human H3 receptor expressed in HEK cell membranes; design: species or system HEK293
Chain of Histamine H3 receptor (Homo sapiens, UniProt Q9Y5N1) (Q9Y5N1 whole entry): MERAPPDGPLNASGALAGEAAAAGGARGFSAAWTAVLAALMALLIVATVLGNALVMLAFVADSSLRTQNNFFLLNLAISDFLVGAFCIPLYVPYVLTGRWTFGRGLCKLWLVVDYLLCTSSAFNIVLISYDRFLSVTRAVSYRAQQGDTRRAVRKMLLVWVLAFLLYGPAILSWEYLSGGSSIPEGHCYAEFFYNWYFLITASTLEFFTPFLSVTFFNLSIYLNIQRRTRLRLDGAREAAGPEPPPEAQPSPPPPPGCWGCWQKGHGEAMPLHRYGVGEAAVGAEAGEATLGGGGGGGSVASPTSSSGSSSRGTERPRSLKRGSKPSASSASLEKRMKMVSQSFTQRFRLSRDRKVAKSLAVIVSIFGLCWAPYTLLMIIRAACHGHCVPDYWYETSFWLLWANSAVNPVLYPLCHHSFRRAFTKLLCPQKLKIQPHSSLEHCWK

Chain of Histamine H1 receptor (Homo sapiens, UniProt P35367) (P35367 whole entry): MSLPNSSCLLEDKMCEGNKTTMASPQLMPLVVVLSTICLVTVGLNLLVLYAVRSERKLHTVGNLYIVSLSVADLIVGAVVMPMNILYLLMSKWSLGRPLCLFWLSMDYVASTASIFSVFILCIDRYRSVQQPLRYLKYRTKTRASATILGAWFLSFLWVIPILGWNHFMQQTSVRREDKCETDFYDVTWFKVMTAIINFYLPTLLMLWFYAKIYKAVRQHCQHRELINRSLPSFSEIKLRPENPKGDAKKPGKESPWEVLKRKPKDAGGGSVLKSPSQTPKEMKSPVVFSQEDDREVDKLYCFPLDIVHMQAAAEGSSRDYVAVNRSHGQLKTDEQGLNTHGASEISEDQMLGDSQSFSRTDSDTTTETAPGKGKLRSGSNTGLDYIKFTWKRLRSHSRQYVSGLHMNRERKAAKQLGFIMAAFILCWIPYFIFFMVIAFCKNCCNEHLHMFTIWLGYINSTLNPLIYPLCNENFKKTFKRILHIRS

Ki (Histamine H4 receptor [1])	Ki (Histamine H1 receptor [2])	IC50 (Histamine H4 receptor [6])	Ki (Histamine H4 receptor [6])	Compound	also measured
6 nM				Nc1nc2c(c(N3CCNCC3)n1)CCC1=C2[C@H]2CCCC[C@H]2O1	
16 nM	10500 nM	106 nM	7 nM	Nc1nc(N2CCNCC2)c2ccc(-c3ccco3)cc2n1	bioavailability [3]: 47%; Ki (Histamine H3 receptor [4]): 2560 nM; Ki (Histamine H1 receptor [5]): 3600 nM; Ki (Histamine H4 receptor [7]): 174 nM; T1/2 (Histamine H4 receptor [8]): 4.1 min; remaining at 1 h [9]: 96%; Ki (Histamine H4 receptor [10]): 23 nM; remaining at 1 h [11]: 83%; half-life [12]: 412 min; Ki (Histamine H3 receptor [13]): 1070 nM; remaining at 1 h [14]: 80%
6 nM				CN1CCN(c2nc3cc(Cl)c(Cl)cc3[nH]c2=O)CC1	
15 nM				CC(=O)c1cccc(-c2ccc3c(N4CCN(C)CC4)nc(N)nc3c2)c1	
676 nM				CC(=O)c1cccc(-c2cccc3c(N4CCN(C)CC4)nc(N)nc23)c1	
4 nM	2800 nM	46 nM	3 nM	CN1CCN(c2nc(N)nc3cc(-c4ccsc4)ccc23)CC1	Activity [15]: 74%; Ki (Histamine H3 receptor [16]): 63 nM
5 nM	6420 nM	83 nM	5 nM	CN1CCN(c2nc(N)nc3cc(-c4ccco4)ccc23)CC1	Activity [15]: 51%; Ki (Histamine H3 receptor [16]): 98 nM
				CN1CCN(C(=O)c2nc3ccc(Cl)cc3[nH]2)CC1	T1/2 (Histamine H4 receptor [8]): 25.6 min

Compound	Ki (Histamine H4 receptor [1])	Ki (Histamine H1 receptor [2])	IC50 (Histamine H4 receptor [6])	Ki (Histamine H4 receptor [6])	also measured
CN1CCN(c2nc(N)nc3cc(-c4ccoc4)ccc23)CC1		7370 nM	47 nM	4 nM	Activity [15]: 54%; Ki (Histamine H3 receptor [16]): 188 nM
CN1CCN(c2nc(N)nc3ccccc23)CC1	32 nM				
CN1CCN(c2ncnc3ccccc23)CC1	328 nM				
CN1CCN(c2ccnc(N)n2)CC1	31 nM				
Cc1ccc2nc(N)nc(N3CCN(C)CC3)c2c1	649 nM				
